ChEMBL document CHEMBL4130369, “Structure-activity relations of rosmarinic acid derivatives for the amyloid β aggregation inhibition and antioxidant properties” (Eur J Med Chem, 2017)

Assays:
[1] = Antioxidant activity assessed as inhibition of DPPH radical at 100 uM incubated for 20 mins measured for 60 mins relative to control; format: functional
Outline: (§1)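 DPPH (40 μL of 1 mM stock) in EtOH; test compound added from 2 mM or 10 mM DMSO stocks at rt. Absorbance at 517 nm read continuously for 60 min. Radical trapping capacity was calculated from the 20 min reading.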

[2] = Inhibition of butter milk XOD (unknown origin) at 10 uM using xanthine as substrate after 8 mins relative to control
Outline: (§2)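 Butter-milk xanthine oxidase in 100 mM phosphate buffer, pH 7.6, with compound added in DMSO. Reaction started with 500 μM xanthine (solution concentration) at rt and stopped after 8 min with 1N HCl. Absorbance at 290 nm was compared with enzyme-activity and blank wells to calculate % inhibition.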

[3] = target: T1, Amyloid-beta precursor protein (Homo sapiens, UniProt P05067); assay: Inhibition of QD-labeled amyloid beta (1 to 42) (unknown origin) aggregation after 24 hrs by inverted fluorescence microscopic method
Outline: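 Modified MSHTS: 30 μM Aβ(1-42) plus 30 nM QD-labeled Aβ(1-42) with serial compound concentrations in PBS containing 5% EtOH and 3% DMSO, 37°C, 24 h. Coaggregates were imaged by inverted fluorescence microscopy with a color CCD. SD of pixel fluorescence in the well centre (100×100 pixels) was plotted against concentration, and EC50 was fitted by global EC50-shift fitting.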

[4] = Antioxidant activity assessed as inhibition of DPPH radical at 500 uM incubated for 20 mins measured for 60 mins relative to control; format: functional; outline: as §1
[5] = target: T1, Amyloid-beta precursor protein; assay: Inhibition of QD-labeled amyloid beta (1 to 42) (unknown origin) aggregation assessed as change in fluorescence at 5.13 uM after 24 hrs by inverted fluorescence microscopic method (reference value: 6.77)
Outline: (§3)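 Aβ(1-42) (30 μM) was co-incubated with 30 nM QD-labeled Aβ(1-42) and compound in PBS containing 5% EtOH and 3% DMSO at 37°C for 24 h. Coaggregates were imaged by inverted fluorescence microscope with a colour CCD camera. The read-out was the SD of fluorescence intensity over the central 100 × 100 pixels. Aggregation parameters came from Boltzmann fitting of SD versus time, compared with the no-inhibitor control.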

[6] = target: T1, Amyloid-beta precursor protein; assay: Inhibition of QD-labeled amyloid beta (1 to 42) (unknown origin) aggregation assessed as lag time of aggregation at 5.13 uM after 24 hrs by inverted fluorescence microscopic method (reference value: 4.44 mins)
[7] = Inhibition of butter milk XOD (unknown origin) at 100 uM using xanthine as substrate after 8 mins relative to control; outline: as §2
[8] = target: T1, Amyloid-beta precursor protein; assay: Inhibition of QD-labeled amyloid beta (1 to 42) (unknown origin) aggregation assessed as aggregation growth rate at 5.13 uM after 24 hrs by inverted fluorescence microscopic method (reference value: 0.533 /min)
[9] = Inhibition of butter milk XOD (unknown origin) at 1 uM using xanthine as substrate after 8 mins relative to control
Outline: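 Buttermilk xanthine oxidase in 100 mM phosphate buffer pH 7.6 was mixed with compound in DMSO. The reaction was started with xanthine solution (500 μM as added) and run at rt for 8 min, then stopped with 1N HCl. Absorbance was read at 290 nm, and % inhibition was calculated against enzyme-activity and blank wells.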

[10] = target: T1, Amyloid-beta precursor protein; assay: Inhibition of QD-labeled amyloid beta (1 to 42) (unknown origin) aggregation assessed as lag time of aggregation at 20.3 uM after 24 hrs by inverted fluorescence microscopic method (reference value: 4.44 mins)
[11] = target: T1, Amyloid-beta precursor protein; assay: Inhibition of QD-labeled amyloid beta (1 to 42) (unknown origin) aggregation assessed as change in fluorescence at 20.3 uM after 24 hrs by inverted fluorescence microscopic method (reference value: 6.77); outline: as §3
[12] = target: T1, Amyloid-beta precursor protein; assay: Inhibition of QD-labeled amyloid beta (1 to 42) (unknown origin) aggregation assessed as aggregation growth rate at 20.3 uM after 24 hrs by inverted fluorescence microscopic method (reference value: 0.533 /min)

T1 sequence (P05067 whole entry): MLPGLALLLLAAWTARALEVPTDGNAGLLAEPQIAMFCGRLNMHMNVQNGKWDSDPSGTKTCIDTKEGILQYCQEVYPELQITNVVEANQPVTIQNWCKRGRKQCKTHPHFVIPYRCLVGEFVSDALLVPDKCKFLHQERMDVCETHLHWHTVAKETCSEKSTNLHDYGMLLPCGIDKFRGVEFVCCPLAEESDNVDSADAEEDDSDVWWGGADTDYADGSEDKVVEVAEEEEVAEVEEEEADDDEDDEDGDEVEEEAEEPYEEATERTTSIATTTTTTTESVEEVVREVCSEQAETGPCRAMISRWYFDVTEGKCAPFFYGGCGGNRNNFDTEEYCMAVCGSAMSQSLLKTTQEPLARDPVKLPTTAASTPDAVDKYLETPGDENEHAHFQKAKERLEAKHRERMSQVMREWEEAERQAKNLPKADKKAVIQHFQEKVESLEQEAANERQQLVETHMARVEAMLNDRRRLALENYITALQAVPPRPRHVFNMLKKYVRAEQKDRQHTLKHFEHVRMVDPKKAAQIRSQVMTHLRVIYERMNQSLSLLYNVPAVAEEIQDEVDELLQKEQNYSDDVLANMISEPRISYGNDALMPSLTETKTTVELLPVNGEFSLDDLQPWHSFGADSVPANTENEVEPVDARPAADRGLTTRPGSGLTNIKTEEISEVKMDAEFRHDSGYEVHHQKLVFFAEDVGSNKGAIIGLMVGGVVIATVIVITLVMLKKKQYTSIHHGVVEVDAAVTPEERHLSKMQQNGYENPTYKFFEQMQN

CCCCCCOC(=O)/C=C/c1ccc(O)c(O)c1 [HEXYLCAFFEATE]
inhibition [1]: 45%
inhibition [2]: 10%
EC50 [3]: 5.13 µM
inhibition [4]: 61%
Flu intensity [5]: 3.68
TIME [6]: 0.0183 h
inhibition [7]: < 10%
K [8]: 0.19 min⁻¹

O=C(O)/C=C/c1ccc(O)c(O)c1 [CAFFEIC ACID]
inhibition [1]: 49%
inhibition [2]: < 10%
EC50 [3]: 216 µM
inhibition [4]: 63%
inhibition [7]: < 10%

O=C(/C=C/c1ccc(O)c(O)c1)OCCc1ccccc1 [CAFFEIC ACID PHENETHYL ESTER]
inhibition [1]: 35%
inhibition [2]: < 10%
EC50 [3]: 8.41 µM
inhibition [4]: 51%
inhibition [7]: 62%

CCCCCCCCCOC(=O)/C=C/c1ccc(O)c(O)c1
inhibition [1]: 45%
inhibition [2]: < 10%
EC50 [3]: 9.52 µM
inhibition [4]: 61%
inhibition [7]: 40%

O=C(/C=C/c1ccccc1)OCCc1ccc(O)c(O)c1
inhibition [1]: 40%
inhibition [2]: < 10%
EC50 [3]: 7.95 µM
inhibition [4]: 56%
inhibition [7]: 22%

CCCCCNC(=O)/C=C/c1ccc(O)c(O)c1
inhibition [1]: 40%
inhibition [2]: < 10%
EC50 [3]: 11.4 µM
inhibition [4]: 53%
inhibition [7]: 33%

COc1ccc(CCOC(=O)CCc2ccccc2)cc1OC
inhibition [1]: < 10%
inhibition [2]: < 10%
EC50 [3]: 274 µM
inhibition [4]: < 10%
inhibition [7]: < 10%

Oc1ncnc2[nH]ncc12
inhibition [2]: > 90%
inhibition [9]: < 10%

CCCCCCC(=O)/C=C/c1ccc(O)c(O)c1
inhibition [1]: 48%
inhibition [2]: 12%
EC50 [3]: 2.82 µM
inhibition [4]: 62%
inhibition [7]: 76%

CCCCCOC(=O)/C=C/c1ccc(O)c(O)c1
inhibition [1]: 46%
inhibition [2]: 11%
EC50 [3]: 2.58 µM
inhibition [4]: 62%
inhibition [7]: > 90%

O=C(CCc1ccccc1)OCCc1ccc(O)c(O)c1
inhibition [1]: 38%
inhibition [2]: < 10%
EC50 [3]: 5.93 µM
inhibition [4]: 54%
inhibition [7]: < 10%

COc1ccc(CCOC(=O)/C=C/c2ccc(O)c(O)c2)cc1OC
inhibition [1]: 43%
inhibition [2]: 50%
EC50 [3]: 39.5 µM
inhibition [4]: 59%
inhibition [7]: 43%

CC1=NN(c2ccccc2)C(=O)C1
inhibition [1]: 50 to 53%
inhibition [4]: 71 to 75%

O=C(/C=C/c1ccc(O)c(O)c1)OCCCCCCO
inhibition [1]: 42%
inhibition [2]: < 10%
EC50 [3]: 54.8 µM
inhibition [4]: 55%
inhibition [7]: 51%

CCCOC(=O)/C=C/c1ccc(O)c(O)c1
inhibition [1]: 46%
inhibition [2]: < 10%
EC50 [3]: 24.7 µM
inhibition [4]: 63%
inhibition [7]: 61%

O=C(/C=C/c1ccccc1)OCCc1ccccc1 [PHENETHYL CINNAMATE]
inhibition [1]: < 10%
inhibition [2]: < 10%
EC50 [3]: 1040 µM
inhibition [4]: < 10%
inhibition [7]: < 10%

C=CCOC(=O)/C=C/c1ccc(O)c(O)c1
inhibition [1]: 46%
inhibition [2]: < 10%
EC50 [3]: 23.2 µM
inhibition [4]: 62%
inhibition [7]: 22%

O=C(/C=C/c1ccc(O)c(O)c1)NCCc1ccc(O)c(O)c1
inhibition [1]: 47%
inhibition [2]: < 10%
EC50 [3]: 69 µM
inhibition [4]: 64%
inhibition [7]: 30%

O=C(/C=C/c1ccc(O)c(O)c1)OCCCCCO
inhibition [1]: 41%
inhibition [2]: < 10%
EC50 [3]: 80.1 µM
inhibition [4]: 54%
inhibition [7]: 84%

COC(=O)/C=C/c1ccc(O)c(O)c1 [METHYLCAFFEATE]
inhibition [1]: 48%
inhibition [2]: < 10%
EC50 [3]: 67.7 µM
inhibition [4]: 64%
inhibition [7]: 65%

O=C(CCc1ccc(O)c(O)c1)OCCc1ccc(O)c(O)c1
inhibition [1]: 37%
inhibition [2]: < 10%
EC50 [3]: 14.9 µM
inhibition [4]: 49%
inhibition [7]: 21%

CCCCCCCOC(=O)/C=C/c1ccc(O)c(O)c1
inhibition [1]: 46%
inhibition [2]: 11%
EC50 [3]: 10.4 µM
inhibition [4]: 63%
inhibition [7]: 25%

CCCCOC(=O)/C=C/c1ccc(O)c(O)c1 [BUTYL CAFFEATE]
inhibition [1]: 46%
inhibition [2]: < 10%
EC50 [3]: 12 µM
inhibition [4]: 62%
inhibition [7]: > 90%

NC(=O)C(Cc1ccc(O)c(O)c1)OC(=O)/C=C/c1ccc(O)c(O)c1 (stereo not given)
inhibition [1]: 39%
inhibition [2]: 38%
EC50 [3]: 21.9 µM
inhibition [4]: 48%
inhibition [7]: 82%

O=C(CCc1ccccc1)OCCc1ccccc1
inhibition [1]: < 10%
inhibition [2]: < 10%
EC50 [3]: 4540 µM
inhibition [4]: < 10%
inhibition [7]: < 10%

O=C(/C=C/c1ccc(O)c(O)c1)OCCc1ccc(O)c(O)c1
inhibition [1]: 37%
inhibition [2]: 26%
EC50 [3]: 20.6 µM
inhibition [4]: 46%
inhibition [7]: 80%

O=C(/C=C/c1ccc(O)c(O)c1)O[C@H](Cc1ccc(O)c(O)c1)C(=O)O [ROSMARINIC ACID]
TIME [10]: 0.093 h
inhibition [1]: 47%
inhibition [2]: < 10%
EC50 [3]: 20.3 µM
inhibition [4]: 66%
Flu intensity [11]: 3.4
inhibition [7]: 27%
K [12]: 0.508 min⁻¹
